Compound activity: PubChem BioAssay, Sanford-Burnham Center for Chemical Genomics
SENP8 block-1: SENP8 protease inhibition; Q96LD8; purified SENP8, Z-RLRGG-aminoluciferin cleavage, luminescence; inhibition, % at 10 µM; 1.2% of 330,000 active; AID 2540; in the data active = inhibition above about 50%
Target sequence (Q96LD8 whole entry, looked up): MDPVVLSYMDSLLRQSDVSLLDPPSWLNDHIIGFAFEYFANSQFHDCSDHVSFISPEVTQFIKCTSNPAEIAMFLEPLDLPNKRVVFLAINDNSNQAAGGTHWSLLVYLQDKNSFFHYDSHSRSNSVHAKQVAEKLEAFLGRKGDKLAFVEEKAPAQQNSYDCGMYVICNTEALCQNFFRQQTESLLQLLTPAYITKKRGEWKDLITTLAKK
SENP7 inh: inhibitors of human SENP7 protease. inhibition, % at 5 µM. AID 434973. 1.5% of 330,000 active. recombinant SENP7, Z-RLRGG-aminoluciferin luminescence, 40 min;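 active = inhibition above about 50% at the single test dose, limit read from the data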;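 note: plate controls were DMSO with enzyme for no effect and no enzyme buffer wells for full effect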
SENP1 inh: SENP1 (human) catalytic domain inhibition; Q9P0U3; recombinant SENP1 catalytic domain, CyPet-SUMO1-YPet FRET cleavage; inhibition, % at 10 µM; 0.21% of 360,000 active;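 active = inhibition at least 30% at 10 µM, raw YFP signal under a set limit, fluorescence ratio 0.5 to 1.5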;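 note: 0% = enzyme with DMSO and 100% = no enzyme wells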
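material = recombinant human SENP1 catalytic domain, His6-tagged | quantity = 20 pM enzyme | reagent = 25 nM SUMO1 FRET substrate | compound dosing = 10 µM single point, 0.5% DMSO | timing = 50 min enzyme reaction, room temperature, light-protected | detection = FRET, CFP and YFP emission | control set = no-enzyme low, enzyme-DMSO high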
SENP6 block: blocks the human protease SENP6. Q9GZR1. 1.8% of 330,000 active. Recombinant SENP6 catalytic domain, aminoluciferin luminescence. AID 2599. inhibition, % at 10 µM;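 active = inhibition above about 50% at the single tested dose, limit read from the data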;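 note: plate controls were DMSO wells with enzyme for no effect and DMSO wells lacking enzyme for full effect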
SENP8 block-2: blocks human SENP8 cleavage of Nedd8 substrate. Q96LD8. recombinant SENP8, Nedd8 substrate fluorescence. inhibition, % at 20 µM. 0.64% of 360,000 active; in the data active = inhibition mostly above about 40%, no sharp cut-off; inactive = mostly below about 27%
SENP8 confirm: human SENP8 inhibition, confirmed; AID 488912; inhibition, % at 12.5 µM; 40% of 6,200 active; Recombinant SENP8, Z-RLRGG-aminoluciferin luminescence, 60 min; shares compounds with SENP7 inh;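 active = mean inhibition across replicates above about 50%, limit read from the data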
SENP6 confirm: human SENP6 inhibition, confirmed | shares compounds with SENP7 inh | recombinant SENP6, Z-RLRGG-aminoluciferin luminescence | inhibition, % at 12.5 µM | 58% of 6,200 active
SENP7 confirm: human SENP7 inhibition, confirmed | shares compounds with SENP7 inh | recombinant SENP7, Z-RLRGG-aminoluciferin luminescence, 40 min | inhibition, % at 12.5 µM | 69% of 6,200 active | AID 488917
Casp3 SENP sel: caspase-3 inhibition (SENP selectivity assay); shares compounds with SENP7 inh; 60% of 6,200 active; AID 488918; purified caspase-3, Z-DEVD-aminoluciferin luminescence, 60 min; inhibition, % at 12.5 µM;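 active = mean inhibition above about 50%, limit read from the data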;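 note: plate controls were enzyme with DMSO for no effect and wells without caspase-3 for full effect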
Target sequence (P42574 28-227 limits assumed): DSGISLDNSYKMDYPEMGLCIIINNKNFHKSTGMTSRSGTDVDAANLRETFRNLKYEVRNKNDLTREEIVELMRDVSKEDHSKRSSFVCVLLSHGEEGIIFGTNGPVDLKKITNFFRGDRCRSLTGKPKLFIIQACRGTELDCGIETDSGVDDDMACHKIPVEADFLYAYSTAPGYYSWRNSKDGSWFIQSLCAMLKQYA
SENP luc ctr: counter-screen for SENP inhibitors: luminescence interference | inhibition, % at 12.5 µM | 39% of 6,200 active | shares compounds with SENP7 inh | Pre-incubated SENP8/Z-RLRGG-aminoluciferin, luciferase luminescence interference;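 active = mean inhibition above about 50% when retested at one dose, limit read from the data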;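 note: plate controls were DMSO wells with completed reaction for no effect and substrate without enzyme for full effect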
* hit, by the source's call; . = no result given. The list is not random: actives were taken first. Their share in the collection is about 2.5%.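 Rule for the calls, unless noted: active = mean inhibition above about 50% in the one-dose retest (limit read from the data); inactive = the rest.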

SMILES	SENP8 block-1	SENP7 inh	SENP1 inh	SENP6 block	SENP8 block-2	SENP8 confirm	SENP6 confirm	SENP7 confirm	Casp3 SENP sel	SENP luc ctr
CCc1ccccc1NC(=O)CN(C)C(=O)CSc1nc2cc(Cl)ccc2s1	-9.0	-6.5	3.1	3.4	13.2	.	.	.	.	.
COc1cccc2sc3cc(NCc4ccc5c(c4)OCO5)ccc3c(=O)c12	14.1	58.2*	-62.7	10.6	-487.2	1.7	2.5	3.1	14.7	12.5
COc1ccc(-c2nc(C#N)c(N3CCCCCC3)o2)cc1	0.1	83.9*	3.0	-5.4	-304.9	1.0	1.1	-2.0	-3.7	-4.9
Cc1ccc(O)c(C(=O)c2cc(C#N)c(=O)n(-c3c(C)n(C)n(-c4ccccc4)c3=O)c2)c1	3.7	-4.0	9.7	-11.1	3.7	.	.	.	.	.
N/C(=N\OC(=O)c1ccc2c(c1)OCO2)c1cccc(Br)c1	96.2*	97.5*	-0.7	94.7*	-1.4	96.8*	97.9*	102.3*	96.6*	51.0*
O=[N+]([O-])c1ccccc1/C=C/c1ccc2ccccc2n1	85.0*	81.5*	-0.9	88.2*	11.0	93.5*	93.4*	100.1*	79.4*	47.4
Oc1ccc(-c2nc3ccccn3c2NCc2ccco2)cc1	5.1	0.6	-15.5	55.6*	-496.4	24.9	19.7	60.8*	47.8	44.0
CCOc1cc(-c2noc(-c3cccnc3)n2)ccc1OC	-3.0	3.8	-3.9	-18.2	4.0	.	.	.	.	.
Cc1cccc(/C(N)=N/OC(=O)c2ccc(Br)o2)c1	70.2*	78.5*	-1.2	80.1*	12.3	53.4*	77.3*	93.8*	86.3*	30.8
COc1ccc(N/C=C/C(=O)c2ccccc2)cc1	94.6*	96.4*	-39.0	94.4*	-25.3	-21.0	93.0*	103.1*	97.1*	31.7
O=C(Nc1sc2c(c1C(=O)O)CCCC2)c1cccs1	84.7*	55.7*	-0.7	92.9*	-42.0	3.4	89.6*	97.6*	85.8*	89.7*
COc1cccc(C(=O)Nc2ccc3c(C)cc(=O)oc3c2)c1	16.4	70.9*	1.1	63.5*	-343.3	13.3	15.1	10.7	29.2	7.2
COc1cc(OC)cc(C(=O)Nc2cccc(C(C)=O)c2)c1	38.9	68.4*	1.2	64.6*	20.8	57.5*	53.3*	81.5*	77.9*	62.8*
Cc1cc(C)c(C)c(OCC(=O)O/N=C(\N)c2ccccn2)c1	0.3	4.1	-1.5	-8.5	7.6	.	.	.	.	.
COc1cc(NCc2ccccc2O)c2ncccc2c1	-9.0	-6.3	-37.0	1.2	-23.3	.	.	.	.	.
COc1ccc(C(=O)Nc2ccc(C(=O)Nc3cccc(C)c3)cc2)cc1	0.4	0.3	-0.4	7.6	5.5	.	.	.	.	.
c1ccn2c(c1)nc1c2nc2ccccn21	-8.6	7.3	-83.8	-10.2	-258.0	.	.	.	.	.
O=C(N/N=C/c1c[nH]c2ccccc12)c1ccccc1	-18.2	1.8	-0.4	-16.3	-46.0	.	.	.	.	.
Cc1nc2scc(C)n2c(=O)c1S(=O)(=O)NCC1CCN(Cc2ccc(F)cc2)CC1	-10.6	-12.7	-0.3	-8.1	-282.3	.	.	.	.	.
COc1ccc(N(CC(=O)NCc2ccncc2)S(=O)(=O)c2ccc(C)c([N+](=O)[O-])c2)cc1	-0.1	0.9	0.5	85.5*	21.6	-1.8	-0.3	-2.2	-1.4	0.2
NC(=O)c1c(NC(=O)c2ccccc2F)sc2c1CCCC2	18.8	20.2	-2.1	56.4*	-159.7	-7.4	25.9	2.0	4.1	-4.4
Cc1ccccc1C(=O)O/N=C(\N)c1ccncc1	30.1	65.3*	1.1	62.0*	5.1	41.7	40.6	78.6*	81.2*	54.8*
COCCn1c(-c2ccco2)csc1=Nc1cccnc1	-0.5	-5.0	-0.4	4.1	9.1	.	.	.	.	.
Cc1c(NC(=O)c2cc(S(=O)(=O)N3CCCCC3)ccc2Cl)c(=O)n(-c2ccccc2)n1C	5.0	-4.9	3.0	7.7	-1.6	.	.	.	.	.
